The text below walks through data of ChEMBL document CHEMBL1148268, “Macrocyclic piperazinones as potent dual inhibitors of farnesyltransferase and geranylgeranyltransferase-I” (Bioorg Med Chem Lett, 2004).

In brackets after ≈: the same amount, converted by molar mass.

Assay [1] has as its target T1, Geranylgeranyl transferase type I (Homo sapiens, UniProt P49354+P53609). The assay can be described thus: Inhibition of human Geranylgeranyl transferase type I incorporation of [3H]GGPP into biotinylated peptide corresponding to the C-terminus of human Ki-Ras. The assay is classed as protein-complex assay. The procedure, abridged:
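Human GGPTase-I with [3H]GGPP and a biotinylated peptide matching the human Ki-Ras C-terminus. Enzyme and inhibitor are preincubated for 30 min with 5 mM ATP. The IC50 is the concentration that halves incorporation. A parallel run omits the preincubation.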

In assay [2] the target is T2, Protein farnesyltransferase (Homo sapiens, UniProt P49354+P49356). The assay can be described thus: Inhibition of human Farnesyltransferase -catalyzed incorporation of [3H]FPP into recombinant Ras-CVIM. The format is protein-complex assay. The procedure, abridged: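 Human FPTase with [3H]FPP and recombinant Ras-CVIM as the protein substrate. The IC50 is the concentration that halves [3H]farnesyl incorporation into Ras-CVIM.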

Assay [3] has as its target T2, Protein farnesyltransferase. The assay can be described thus: Displacement of radiolabeled FTI from Farnesyltransferase in cultured Ha-ras transformed RAT1 cells. The format is cell-based.
Assay [4] relates to PSN1. The assay can be described thus: Effective dose required for half-maximal inhibition of geranylgeranylated protein (Rap1a) in PSN-1 cells. The format is functional, cell-based. As to conditions: Homo sapiens. An outline of the steps:
(§1)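 PSN-1 cells are treated with compound. Prenylation of HDJ2, Rap1a and Ki-Ras is scored by scanning immunoblots of whole-cell extracts, and EC50 is the dose giving half-maximal inhibition of prenylation. The ratio is Ki-Ras EC50 over HDJ2 EC50. In one arm a selective GGTI is added at 1 μM.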

The test system of assay [5] is PSN1. The assay can be described thus: Effective dose required for half-maximal inhibition of farnesylated protein (HDJ2) in PSN-1 cells. As to conditions: Homo sapiens. The format is functional, cell-based. An outline of the steps:
as §1

The next assay is filed under the species Homo sapiens. The assay can be described thus: Slope between log (IC50) versus log [GGPP] in GGTase-I. The assay is classed as functional. The procedure, abridged: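 GGPP competition in the human GGPTase-I [3H]GGPP/biotinylated Ki-Ras peptide assay. IC50s are measured at various GGPP concentrations with 5 mM ATP.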
Assay [6] concerns PSN1. The assay can be described thus: Effective dose required for half-maximal inhibition of prenylation in PSN-1 cells (Ki-Ras). The format is functional, cell-based. The settings on record: Homo sapiens. An outline of the steps: as §1
In assay [7] the target is T1, Geranylgeranyl transferase type I. The assay can be described thus: Minimum inhibitory concentration required to inhibit Rap1a processing in PSN-1 cells. The assay is classed as functional, cell-based.
Assay [8] relates to PSN1. The assay can be described thus: Ratio of effective concentration required for protein processing of Ki-Ras to that of HDJ2 in PSN-1 cells. The assay is classed as functional, Homo sapiens. An outline of the steps:
as §1

Consider `N#Cc1ccc2cc1Oc1ccc(C#Cc3ccccc3)c(c1)CN1CCN(CC1=O)Cc1cncn1C2`, for which the IC50 was found to be 534 nM in assay [1] and 645 nM in [2].

As to `N#Cc1ccc2cc1Oc1ccc(Cl)c(c1)CN1CCN(CC1=O)Cc1cncn1C2`, the results for the IC50 in [3], in assay [1] and in assay [2] were 0.3 nM, 450 nM and less than 1 nM, respectively.

For `N#Cc1ccc(Cn2cncc2CN2CCN(c3cccc(Cl)c3)C(=O)C2)cc1` [L-778123 FREE BASE], the EC50 in the assay on PSN1 [4] is 6760 nM; with PSN1 [5], 92 nM; with PSN1 [6], 6300 nM. Besides, in the assay filed under Homo sapiens, the Slope is on record as 1.42.

Turning to `CC(C)(C)C#Cc1ccc2cc1CN1CCN(CC1=O)Cc1cncn1Cc1ccc(C#N)c(c1)O2`, in [7], the MIC is 1 µM (≈ 0.48 µg/mL). Also, the IC50 in assay [3] was found to be 10 nM; in assay [1] it was 55 nM; in [2], 38 nM. In addition, in the assay listed under Homo sapiens, the Slope amounted to 0.32.

On to `N#Cc1ccc2cc1Oc1ccc(CCC3CCCCC3)c(c1)CN1CCN(CC1=O)Cc1cncn1C2`, for which, in the assay with PSN1 [8], the Ratio amounted to 89. Besides, the half-maximal effective concentration (EC50) in the assay with PSN1 [4] is 140 nM; in the assay on PSN1 [5], 12 nM; in the assay on PSN1 [6], 1060 nM. The same compound showed an MIC in [7] of 0.03 µM (≈ 0.0153 µg/mL). The concentration for half-maximal inhibition (IC50) in assay [3] was 5.7 nM; in assay [1], 1.7 nM; in assay [2], 1.6 nM. Besides, the Slope in the assay listed under Homo sapiens is -0.25.

Consider `C=CCc1ccc2cc1CN1CCN(CC1=O)Cc1cncn1Cc1ccc(C#N)c(c1)O2`, for which the MIC in [7] is 1 µM (≈ 0.44 µg/mL). Besides, the values for the IC50 in [3], in [1] and in assay [2] were 0.59 nM, 107 nM and 0.1 nM, respectively.

Consider `N#Cc1ccc2cc1Oc1ccc(C(=O)NC3C4CC5CC(C4)CC3C5)c(c1)CN1CCN(CC1=O)Cc1cncn1C2` (stereo not drawn), for which, in assay [7], the MIC amounted to 0.1 µM (≈ 0.0577 µg/mL). Moreover, the IC50 was found to be 30 nM in assay [3], 43 nM in assay [1] and 20 nM in [2]. The Slope in the assay listed under Homo sapiens came out at 0.28.

Consider `N#Cc1ccc2cc1Oc1cccc(c1)CN1CCN(CC1=O)Cc1cncn1C2`, for which the MIC in [7] was found to be 30 µM (≈ 12 µg/mL). Also, the values for the IC50 in assay [3], in [1] and in [2] were 3.3 nM, 3780 nM and 2.2 nM, respectively. The Slope in the assay listed under Homo sapiens was found to be 0.08.

`CCc1ccc2cc1CN1CCN(CC1=O)Cc1cncn1Cc1ccc(C#N)c(c1)O2` had an MIC in assay [7] of 1 µM (≈ 0.428 µg/mL). The IC50 in assay [3] turned out to be 1.2 nM; in assay [1], 124 nM; in [2], 0.66 nM. Besides, the Slope in the assay filed under Homo sapiens was -0.16.

`N#Cc1ccc2cc1Oc1ccc(Br)c(c1)CN1CCN(CC1=O)Cc1cncn1C2`: the MIC in assay [7] was 10 µM (≈ 4.78 µg/mL). Moreover, the results for the IC50 in assay [3], in assay [1] and in [2] were 1.1 nM, 100 nM and 0.45 nM, respectively.

`CCCc1ccc2cc1CN1CCN(CC1=O)Cc1cncn1Cc1ccc(C#N)c(c1)O2`: in assay [7], the MIC was 1 µM (≈ 0.442 µg/mL). Also, the IC50 in assay [3] is 0.44 nM; in assay [1], 97 nM; in assay [2], 0.31 nM. The Slope in the assay filed under Homo sapiens is on record as -0.12.

In turn, `N#Cc1ccc2cc1Oc1ccc(C#CC3CCCCC3)c(c1)CN1CCN(CC1=O)Cc1cncn1C2` came in with an MIC in [7] of 0.3 µM (≈ 0.152 µg/mL). The half-maximal inhibitory concentration (IC50) is 170 nM in [3], 2.4 nM in assay [1] and 364 nM in [2]. The compound also had a Slope in the assay listed under Homo sapiens of 0.68.

In the case of `C#Cc1ccc2cc1CN1CCN(CC1=O)Cc1cncn1Cc1ccc(C#N)c(c1)O2`, the MIC in assay [7] worked out at 3 µM (≈ 1.27 µg/mL). Besides, the IC50 in assay [3] turned out to be 1.4 nM; in assay [1] it was 212 nM; in assay [2], 0.5 nM.

On to `Cc1ccc2cc1CN1CCN(CC1=O)Cc1cncn1Cc1ccc(C#N)c(c1)O2`, for which the IC50 in assay [3] was found to be 0.33 nM; in assay [1], 502 nM.

With `CC1(C)OCC(Cc2ccc3cc2CN2CCN(CC2=O)Cc2cncn2Cc2ccc(C#N)c(c2)O3)O1` (stereo not drawn), the Ratio in the assay with PSN1 [8] worked out at 150. In addition, the EC50 is 690 nM with PSN1 [4], 10 nM in the assay on PSN1 [5] and 1520 nM in the assay on PSN1 [6]. In assay [7], the MIC is less than 0.3 µM. Further, the values for the IC50 in assay [3], in [1] and in assay [2] were 0.86 nM, 46 nM and 0.5 nM, respectively. In the assay listed under Homo sapiens, the Slope amounted to 0.25.

In [7], `COC(=O)c1ccc2cc1CN1CCN(CC1=O)Cc1cncn1Cc1ccc(C#N)c(c1)O2` gave an MIC of 3 µM (≈ 1.37 µg/mL). Besides, the figures for the IC50 in assay [3], in [1] and in assay [2] were 20 nM, 420 nM and 24 nM, respectively.

Consider `N#Cc1ccc2cc1Oc1ccc(F)c(c1)CN1CCN(CC1=O)Cc1cncn1C2`, for which the IC50 in assay [3] was 1 nM; in [1], 2750 nM; in assay [2], less than 1 nM.

The compound `CC(C)(C)CCc1ccc2cc1CN1CCN(CC1=O)Cc1cncn1Cc1ccc(C#N)c(c1)O2` returned an MIC in assay [7] of 0.1 µM (≈ 0.0484 µg/mL). In addition, the IC50 in assay [3] is 28 nM; in [1], 2.1 nM; in assay [2] it was 19 nM. In the assay filed under Homo sapiens, this compound registered a Slope of 0.48.

With `N#Cc1ccc2cc1Oc1ccc3cccc(c3c1)N1CCN(CC1=O)Cc1cncn1C2`, the Ratio with PSN1 [8] is reported as more than 5000. The results for the EC50 in the assay on PSN1 [4], with PSN1 [5] and with PSN1 [6] were more than 10000 nM, 2 nM and more than 10000 nM, respectively. In assay [7], this compound yielded an MIC of 10 µM (≈ 4.35 µg/mL). Besides, the IC50 was 0.29 nM in assay [3] and 301 nM in assay [1]. Further, the Slope in the assay filed under Homo sapiens is given as -0.44.

Consider `N#Cc1ccc2cc1Oc1ccc(CC(O)CO)c(c1)CN1CCN(CC1=O)Cc1cncn1C2` (stereo not drawn), for which the concentration for half-maximal inhibition (IC50) came to 40 nM in [3], 1050 nM in assay [1] and 6.8 nM in assay [2].

For the compound `N#Cc1ccc2cc1Oc1ccc(CC3CC3)c(c1)CN1CCN(CC1=O)Cc1cncn1C2`, the MIC in assay [7] came out at 10 µM (≈ 4.54 µg/mL). The IC50 in assay [3] was determined as 2.2 nM; in [1], 238 nM; in [2], 0.66 nM.
